Drawing on ChEMBL document CHEMBL4017537, “Discovery of a Potent and Specific M. tuberculosis Leucyl-tRNA Synthetase Inhibitor: (S)-3-(Aminomethyl)-4-chloro-7-(2-hydroxyethoxy)benzo[c][1,2]oxaborol-1(3H)-ol (GSK656)” (J Med Chem, 2017), this text covers IC50 and MIC for 31 molecules.

The target of one experiment is T1, Leucine--tRNA ligase (Mycobacterium tuberculosis (strain ATCC 25618 / H37Rv), UniProt P9WFV1).
T1 sequence (P9WFV1 whole entry): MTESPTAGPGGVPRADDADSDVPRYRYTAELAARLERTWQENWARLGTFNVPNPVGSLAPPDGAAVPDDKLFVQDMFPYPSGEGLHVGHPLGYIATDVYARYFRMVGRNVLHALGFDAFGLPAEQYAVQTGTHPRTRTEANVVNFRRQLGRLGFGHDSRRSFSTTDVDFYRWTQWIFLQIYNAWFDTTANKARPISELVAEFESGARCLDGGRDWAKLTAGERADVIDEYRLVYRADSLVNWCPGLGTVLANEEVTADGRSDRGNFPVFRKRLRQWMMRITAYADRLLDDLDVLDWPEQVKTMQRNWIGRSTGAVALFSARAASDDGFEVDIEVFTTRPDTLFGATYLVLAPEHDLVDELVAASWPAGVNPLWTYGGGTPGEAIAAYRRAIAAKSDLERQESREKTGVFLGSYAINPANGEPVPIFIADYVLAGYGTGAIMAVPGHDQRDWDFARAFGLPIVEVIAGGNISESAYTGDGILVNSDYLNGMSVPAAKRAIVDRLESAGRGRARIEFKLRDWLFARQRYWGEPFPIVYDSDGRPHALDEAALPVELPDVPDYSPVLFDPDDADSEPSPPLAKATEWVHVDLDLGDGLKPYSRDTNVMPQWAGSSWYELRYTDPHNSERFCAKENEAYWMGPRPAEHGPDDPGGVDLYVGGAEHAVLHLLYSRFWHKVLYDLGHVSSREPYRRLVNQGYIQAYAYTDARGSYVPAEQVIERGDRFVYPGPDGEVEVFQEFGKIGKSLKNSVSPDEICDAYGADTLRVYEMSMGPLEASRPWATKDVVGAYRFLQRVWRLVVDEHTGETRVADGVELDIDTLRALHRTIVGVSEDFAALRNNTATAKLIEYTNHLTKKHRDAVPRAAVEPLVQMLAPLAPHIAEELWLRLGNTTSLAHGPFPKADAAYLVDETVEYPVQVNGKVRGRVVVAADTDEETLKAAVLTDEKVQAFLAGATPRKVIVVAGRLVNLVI
Nature of the experiment: Inhibition of Mycobacterium tuberculosis H37Rv N-terminal 6His-tagged LeuRS expressed in Escherichia coli BL21(DE3) assessed as L-[14C]leucine incorporation in to Escherichia coli tRNA after 20 mins by liquid scintillation counting analysis. In a few lines: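 N-terminal His6-tagged LeuRS expressed in E. coli BL21(DE3), codon-optimized. 50 mM HEPES-KOH pH 8.0, 30 mM MgCl2, 30 mM KCl, 13 μM L-[14C]leucine, 15 μM tRNA (E. coli total; brewer's yeast for human cytoplasmic enzyme), 0.02% BSA, 1 mM DTT, 30 °C. Inhibitor preincubated 20 min, started with 4 mM ATP, TCA-quenched after 7 min, filtered, scintillation counted; four-parameter logistic IC50.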

The test system of experiment [1] is Mycobacterium tuberculosis. Nature of the experiment: Antimicrobial activity against Mycobacterium tuberculosis H37Rv. Format: functional.

≈ marks a conversion by molar mass, not a printed value.

As usually defined, the IC50 is the concentration that inhibits the measured activity by half. In general, MIC refers to the smallest concentration in the dilution series that meets the test's criterion for growth inhibition. A lower MIC goes with inhibition by little substance. As to `NCC1OB(O)c2c(OCC(F)F)ccc(Br)c21` (racemic), the concentration for half-maximal inhibition (IC50) at Leucine--tRNA ligase worked out at 0.24 µM. The molecule further showed an MIC in experiment [1] of 0.31 µM (≈ 0.0998 µg/mL).
`NCC1OB(O)c2c(OCCc3ccccc3)ccc(Br)c21` (racemic): the IC50 on Leucine--tRNA ligase came out at 0.47 µM. The MIC in experiment [1] is greater than 5 µM.
For the molecule `NCC1OB(O)c2c3c(cc(Cl)c21)OCCO3` (racemic), at Leucine--tRNA ligase, the IC50 was 0.13 µM. In experiment [1], this molecule gave a minimal inhibitory concentration (MIC) of 0.31 µM (≈ 0.0792 µg/mL).
In the same order, the values of `CCCOc1cc(Cl)c2c(c1)B(O)OC2CN` (racemic) are 0.25 µM and 1.3 µM (≈ 0.332 µg/mL).
On to `CCCOc1ccc(Br)c2c1B(O)O[C@@H]2CN`, for which the IC50 on Leucine--tRNA ligase came to 0.24 µM. The molecule also yielded an MIC in experiment [1] of 0.38 µM (≈ 0.114 µg/mL).
In the case of `NCC1OB(O)c2c(OCCc3ccccc3)ccc(Cl)c21` (racemic), the half-inhibitory concentration (IC50) at Leucine--tRNA ligase turned out to be 0.72 µM. The same molecule came in with an MIC in experiment [1] of 5 µM (≈ 1.59 µg/mL).
In the same order, the values of `NCC1OB(O)c2cc(OCCO)cc(Cl)c21` (racemic) are 1.11 µM and greater than 5 µM.
In the same order, the values of `CCCOc1cc(Br)c2c(c1)B(O)OC2CN` (racemic) are 0.37 µM and 0.6 µM (≈ 0.18 µg/mL).
In the same order, the values of `NCC1OB(O)c2c(Oc3ccccc3)ccc(Cl)c21` (racemic) are 0.34 µM and 5 µM (≈ 1.45 µg/mL).
`NCC1OB(O)c2c3c(cc(Br)c21)OCO3` (racemic): the IC50 at Leucine--tRNA ligase turned out to be 0.61 µM. In addition, the MIC in experiment [1] is greater than 5 µM.
`NCC1OB(O)c2c3c(cc(Cl)c21)OCO3` (racemic): the IC50 at Leucine--tRNA ligase is 0.25 µM. This molecule yielded an MIC in experiment [1] greater than 5 µM.
Turning to `NCC1OB(O)c2c(Oc3ccc(Br)cc3)ccc(Br)c21` (racemic), on Leucine--tRNA ligase, the IC50 was 0.69 µM. This molecule gave an MIC in experiment [1] greater than 5 µM.
Consider `NCC1OB(O)c2cc(OCCO)cc(Br)c21` (racemic), for which the 50% inhibitory concentration (IC50) on Leucine--tRNA ligase amounted to 0.89 µM. The molecule also registered a minimal inhibitory concentration (MIC) in experiment [1] greater than 5 µM.
In the same order, the values of `NC[C@H]1OB(O)c2c(OCCCO)ccc(Cl)c21` are 0.47 µM and 0.14 µM (≈ 0.038 µg/mL).
The corresponding values for `CCCOc1ccc(Cl)c2c1B(O)O[C@@H]2CN` are 0.31 µM and 0.16 µM (≈ 0.0409 µg/mL).
The corresponding values for `NCC1OB(O)c2c(OCCO)ccc(Cl)c21` (racemic) are 0.24 µM and 0.63 µM (≈ 0.162 µg/mL).
Turning to `CCOc1cc(Br)c2c(c1)B(O)OC2CN` (racemic), on Leucine--tRNA ligase, the IC50 worked out at 0.26 µM. Besides, the MIC in experiment [1] worked out at 3.75 µM (≈ 1.07 µg/mL).
The corresponding values for `CCCCOc1ccc(Cl)c2c1B(O)O[C@@H]2CN` are 0.27 µM and 0.6 µM (≈ 0.162 µg/mL).
The corresponding values for `NCC1OB(O)c2c3c(cc(Br)c21)OCCO3` (racemic) are 0.092 µM and 0.5 µM (≈ 0.15 µg/mL).
As to `NCC1OB(O)c2c(OCCF)ccc(Cl)c21` (racemic), on Leucine--tRNA ligase, the concentration for half-maximal inhibition (IC50) stood at 0.076 µM. Also, the MIC in experiment [1] worked out at 0.2 µM (≈ 0.0519 µg/mL).
The corresponding values for `NCC1OB(O)c2c(OCCF)ccc(Br)c21` (racemic) are 0.26 µM and 0.2 µM (≈ 0.0608 µg/mL).
On to `NCC1OB(O)c2c(OCc3ccccc3)ccc(Cl)c21` (racemic), for which, at Leucine--tRNA ligase, the IC50 is 0.32 µM. For the same molecule, it took 5 µM (≈ 1.52 µg/mL) to inhibit growth in experiment [1] (MIC).
Take `CCOc1ccc(F)c2c1B(O)O[C@@H]2CN`: the lowest concentration to inhibit growth in experiment [1] (MIC) was 0.2 µM (≈ 0.045 µg/mL).
As to `CCOc1cccc2c1B(O)O[C@@H]2CN`, in experiment [1], the MIC came out at 0.6 µM (≈ 0.124 µg/mL).
For the molecule `NC[C@@H]1OB(O)c2c3c(cc(Br)c21)OCCO3`, the IC50 on Leucine--tRNA ligase came to 4.2 µM. In experiment [1], this molecule showed an MIC of 40 µM (≈ 12 µg/mL).
The corresponding values for `NC[C@@H]1OB(O)c2c(OCCO)ccc(Br)c21` are 14.2 µM and 10 µM (≈ 3.02 µg/mL).
In the same order, the values of `NCC1OB(O)c2cc(OCCCO)cc(Cl)c21` (racemic) are 0.44 µM and greater than 5 µM.
The corresponding values for `CCOc1cc(Cl)c2c(c1)B(O)OC2CN` (racemic) are 0.63 µM and greater than 5 µM.
Turning to `NC[C@@H]1OB(O)c2c3c(cc(Cl)c21)OCCO3`, on Leucine--tRNA ligase, the IC50 stood at 12.6 µM. In addition, in experiment [1], the MIC came to 80 µM (≈ 20.4 µg/mL).
`NCC1OB(O)c2c(OCC(F)F)ccc(Cl)c21` (racemic): the IC50 at Leucine--tRNA ligase turned out to be 0.29 µM. This molecule came in with an MIC in experiment [1] of 0.3 µM (≈ 0.0832 µg/mL).
On to `NCC1OB(O)c2c(OCCO)ccc(Br)c21` (racemic), for which the IC50 at Leucine--tRNA ligase came to 0.15 µM. Besides, in experiment [1], inhibition of growth (MIC) required 0.16 µM (≈ 0.0483 µg/mL).
